Experimental data: ChEMBL document CHEMBL1255424, “Antistaphylococcal activity of ACHN-490 tested alone and in combination with other agents by time-kill assay” (2010)
Values after ≈ are worked out from the molar mass of the structure shown.

Assays:
Type in all cases: functional
[1] = system: Staphylococcus aureus; assay: Antibacterial activity against hospital-acquired methicillin-resistant Staphylococcus aureus isolate 1838 after 24 hrs by modified broth macrodilution method; settings: isolate 1838, 24 h
How it was run: (§1)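 MIC read after 24 h incubation by modified broth macrodilution, validated per CLSI recommendations, against recent clinical MRSA isolates (hospital- and community-acquired, hVISA, VISA, VRSA). Daptomycin tests ran in Mueller-Hinton broth with added calcium.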

[2] = system: Staphylococcus aureus; assay: Antibacterial activity against vancomycin-intermediate Staphylococcus aureus isolate 1003 after 24 hrs by modified broth macrodilution method; settings: isolate 1003, 24 h; how it was run: as §1
[3] = system: Staphylococcus aureus; assay: Antibacterial activity against vancomycin-intermediate Staphylococcus aureus isolate 1287 after 24 hrs by modified broth macrodilution method; settings: isolate 1287, 24 h; how it was run: as §1
[4] = system: Staphylococcus aureus; assay: Antibacterial activity against community-acquired methicillin-resistant panton-valentine leukocidin-positive Staphylococcus aureus isolate 1472 after 24 hrs by modified broth macrodilution method; settings: isolate 1472, 24 h; how it was run: as §1
[5] = system: Staphylococcus aureus; assay: Antibacterial activity against vancomycin-intermediate Staphylococcus aureus isolate 1012 after 24 hrs by modified broth macrodilution method; settings: isolate 1012, 24 h; how it was run: as §1
[6] = system: Staphylococcus aureus; assay: Antibacterial activity against vancomycin-intermediate Staphylococcus aureus isolate 1004 after 24 hrs by modified broth macrodilution method; settings: isolate 1004, 24 h; how it was run: as §1
[7] = system: Staphylococcus aureus; assay: Antibacterial activity against hospital-acquired methicillin-resistant Staphylococcus aureus isolate 1808 after 24 hrs by modified broth macrodilution method; settings: isolate 1808, 24 h; how it was run: as §1
[8] = system: Staphylococcus aureus; assay: Antibacterial activity against vancomycin-intermediate Staphylococcus aureus isolate 1006 after 24 hrs by modified broth macrodilution method; settings: isolate 1006, 24 h; how it was run: as §1
[9] = system: Staphylococcus aureus; assay: Antibacterial activity against vancomycin-susceptible Staphylococcus aureus after 24 hrs by modified broth macrodilution method
How it was run: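 MICs determined in recent clinical MRSA isolates by a modified broth macrodilution method per CLSI recommendations, with 24 h incubation. Daptomycin tests used Mueller-Hinton broth supplemented with calcium. Value is the lowest inhibitory drug concentration.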

[10] = system: Staphylococcus aureus; assay: Antibacterial activity against community-acquired methicillin-resistant panton-valentine leukocidin-positive Staphylococcus aureus isolate 1468 after 24 hrs by modified broth macrodilution method; settings: isolate 1468, 24 h; how it was run: as §1
[11] = system: Staphylococcus aureus; assay: Antibacterial activity against vancomycin-resistant Staphylococcus aureus after 24 hrs by modified broth macrodilution method; how it was run: as §1
[12] = system: Staphylococcus aureus; assay: Antibacterial activity against vancomycin-hetero-intermediate Staphylococcus aureus isolate 873 after 24 hrs by modified broth macrodilution method; settings: isolate 873, 24 h; how it was run: as §1
[13] = system: Staphylococcus aureus; assay: Antibacterial activity against community-acquired methicillin-resistant panton-valentine leukocidin-positive Staphylococcus aureus isolate 1469 after 24 hrs by modified broth macrodilution method; settings: isolate 1469, 24 h; how it was run: as §1
[14] = system: Staphylococcus aureus; assay: Antibacterial activity against vancomycin-intermediate Staphylococcus aureus isolate 1984 after 24 hrs by modified broth macrodilution method; settings: isolate 1984, 24 h; how it was run: as §1
[15] = system: Staphylococcus aureus; assay: Antibacterial activity against community-acquired methicillin-resistant panton-valentine leukocidin-positive Staphylococcus aureus isolate 593 after 24 hrs by modified broth macrodilution method; settings: isolate 593, 24 h; how it was run: as §1
[16] = system: Staphylococcus aureus; assay: Antibacterial activity against community-acquired methicillin-resistant panton-valentine leukocidin-positive Staphylococcus aureus isolate 693 after 24 hrs by modified broth macrodilution method; settings: isolate 693, 24 h; how it was run: as §1
[17] = system: Staphylococcus aureus; assay: Antibacterial activity against vancomycin-resistant Staphylococcus aureus isolate 509 after 24 hrs by modified broth macrodilution method; settings: isolate 509, 24 h; how it was run: as §1
[18] = system: Staphylococcus aureus; assay: Antibacterial activity against vancomycin-resistant Staphylococcus aureus isolate 1264 after 24 hrs by modified broth macrodilution method; settings: isolate 1264, 24 h; how it was run: as §1
[19] = system: Staphylococcus aureus; assay: Antibacterial activity against community-acquired methicillin-resistant panton-valentine leukocidin-negative Staphylococcus aureus isolate 1470 after 24 hrs by modified broth macrodilution method; settings: isolate 1470, 24 h; how it was run: as §1
[20] = system: Staphylococcus aureus; assay: Antibacterial activity against vancomycin-hetero-intermediate Staphylococcus aureus after 24 hrs by modified broth macrodilution method; how it was run: as §1
[21] = system: Staphylococcus aureus; assay: Antibacterial activity against methicillin-resistant Staphylococcus aureus isolate 2003 after 24 hrs by modified broth macrodilution method; settings: isolate 2003, 24 h; how it was run: as §1
[22] = system: Staphylococcus aureus; assay: Antibacterial activity against community-acquired methicillin-resistant panton-valentine leukocidin-positive Staphylococcus aureus isolate 813 after 24 hrs by modified broth macrodilution method; settings: isolate 813, 24 h; how it was run: as §1
[23] = system: Staphylococcus aureus; assay: Antibacterial activity against vancomycin-intermediate Staphylococcus aureus isolate 1010 after 24 hrs by modified broth macrodilution method; settings: isolate 1010, 24 h; how it was run: as §1
[24] = system: Staphylococcus aureus; assay: Antibacterial activity against vancomycin-resistant Staphylococcus aureus isolate 1263 after 24 hrs by modified broth macrodilution method; settings: isolate 1263, 24 h; how it was run: as §1
[25] = system: Staphylococcus aureus; assay: Antibacterial activity against vancomycin-intermediate Staphylococcus aureus isolate 1009 after 24 hrs by modified broth macrodilution method; settings: isolate 1009, 24 h; how it was run: as §1
[26] = system: Staphylococcus aureus; assay: Antibacterial activity against hospital-acquired methicillin-resistant Staphylococcus aureus isolate 1743 after 24 hrs by modified broth macrodilution method; settings: isolate 1743, 24 h; how it was run: as §1
[27] = system: Staphylococcus aureus; assay: Antibacterial activity against vancomycin-intermediate Staphylococcus aureus isolate 1007 after 24 hrs by modified broth macrodilution method; settings: isolate 1007, 24 h; how it was run: as §1
[28] = system: Staphylococcus aureus; assay: Antibacterial activity against hospital-acquired methicillin-resistant Staphylococcus aureus isolate 1751 after 24 hrs by modified broth macrodilution method; settings: isolate 1751, 24 h; how it was run: as §1
[29] = system: Staphylococcus aureus; assay: Antibacterial activity against vancomycin-intermediate Staphylococcus aureus isolate 770 after 24 hrs by modified broth macrodilution method; settings: isolate 770, 24 h; how it was run: as §1
[30] = system: Staphylococcus aureus; assay: Antibacterial activity against vancomycin-intermediate Staphylococcus aureus isolate 1015 after 24 hrs by modified broth macrodilution method; settings: isolate 1015, 24 h; how it was run: as §1
[31] = system: Staphylococcus aureus; assay: Antibacterial activity against hospital-acquired methicillin-resistant Staphylococcus aureus isolate 1867 after 24 hrs by modified broth macrodilution method; settings: isolate 1867, 24 h; how it was run: as §1
[32] = system: Staphylococcus aureus; assay: Antibacterial activity against vancomycin-resistant Staphylococcus aureus isolate 557 after 24 hrs by modified broth macrodilution method; settings: isolate 557, 24 h; how it was run: as §1
[33] = system: Staphylococcus aureus; assay: Antibacterial activity against vancomycin-intermediate Staphylococcus aureus isolate 1017 after 24 hrs by modified broth macrodilution method; settings: isolate 1017, 24 h; how it was run: as §1
[34] = system: Staphylococcus aureus; assay: Antibacterial activity against hospital-acquired methicillin-resistant Staphylococcus aureus isolate 1766 after 24 hrs by modified broth macrodilution method; settings: isolate 1766, 24 h; how it was run: as §1
[35] = system: Staphylococcus aureus; assay: Antibacterial activity against vancomycin-hetero-intermediate Staphylococcus aureus isolate 618 after 24 hrs by modified broth macrodilution method; settings: isolate 618, 24 h; how it was run: as §1
[36] = system: Staphylococcus aureus; assay: Antibacterial activity against vancomycin-intermediate Staphylococcus aureus isolate 1008 after 24 hrs by modified broth macrodilution method; settings: isolate 1008, 24 h; how it was run: as §1
[37] = system: Staphylococcus aureus; assay: Antibacterial activity against hospital-acquired methicillin-resistant Staphylococcus aureus isolate 1806 after 24 hrs by modified broth macrodilution method; settings: isolate 1806, 24 h; how it was run: as §1
[38] = system: Staphylococcus aureus; assay: Antibacterial activity against vancomycin-intermediate Staphylococcus aureus isolate 511 after 24 hrs by modified broth macrodilution method; settings: isolate 511, 24 h; how it was run: as §1
[39] = system: Staphylococcus aureus; assay: Antibacterial activity against vancomycin-resistant Staphylococcus aureus isolate 510 after 24 hrs by modified broth macrodilution method; settings: isolate 510, 24 h; how it was run: as §1
[40] = system: Staphylococcus aureus; assay: Antibacterial activity against community-acquired methicillin-resistant panton-valentine leukocidin-positive Staphylococcus aureus isolate 1471 after 24 hrs by modified broth macrodilution method; settings: isolate 1471, 24 h; how it was run: as §1
[41] = system: Staphylococcus aureus; assay: Antibacterial activity against vancomycin-intermediate Staphylococcus aureus isolate 1016 after 24 hrs by modified broth macrodilution method; settings: isolate 1016, 24 h; how it was run: as §1
[42] = system: Staphylococcus aureus; assay: Antibacterial activity against vancomycin-intermediate Staphylococcus aureus isolate 1013 after 24 hrs by modified broth macrodilution method; settings: isolate 1013, 24 h; how it was run: as §1
[43] = system: Staphylococcus aureus; assay: Antibacterial activity against vancomycin-intermediate Staphylococcus aureus after 24 hrs by modified broth macrodilution method; how it was run: as §1
[44] = system: Staphylococcus aureus; assay: Antibacterial activity against community-acquired methicillin-resistant panton-valentine leukocidin-positive Staphylococcus aureus isolate 950 after 24 hrs by modified broth macrodilution method; settings: isolate 950, 24 h; how it was run: as §1
[45] = system: Staphylococcus aureus; assay: Antibacterial activity against vancomycin-intermediate Staphylococcus aureus isolate 1005 after 24 hrs by modified broth macrodilution method; settings: isolate 1005, 24 h; how it was run: as §1
[46] = system: Staphylococcus aureus; assay: Antibacterial activity against hospital-acquired methicillin-resistant Staphylococcus aureus isolate 1851 after 24 hrs by modified broth macrodilution method; settings: isolate 1851, 24 h; how it was run: as §1
[47] = system: Staphylococcus aureus; assay: Antibacterial activity against hospital-acquired methicillin-resistant Staphylococcus aureus isolate 1776 after 24 hrs by modified broth macrodilution method; settings: isolate 1776, 24 h; how it was run: as §1
[48] = system: Staphylococcus aureus; assay: Antibacterial activity against vancomycin-intermediate Staphylococcus aureus isolate 1014 after 24 hrs by modified broth macrodilution method; settings: isolate 1014, 24 h; how it was run: as §1
[49] = system: Staphylococcus aureus; assay: Antibacterial activity against community-acquired methicillin-resistant panton-valentine leukocidin-positive Staphylococcus aureus isolate 815 after 24 hrs by modified broth macrodilution method; settings: isolate 815, 24 h; how it was run: as §1
[50] = system: Staphylococcus aureus; assay: Antibacterial activity against vancomycin-intermediate Staphylococcus aureus isolate 555 after 24 hrs by modified broth macrodilution method; settings: isolate 555, 24 h; how it was run: as §1
[51] = system: Staphylococcus aureus; assay: Antibacterial activity against vancomycin-intermediate Staphylococcus aureus isolate 1011 after 24 hrs by modified broth macrodilution method; settings: isolate 1011, 24 h; how it was run: as §1

## CN[C@@H]1[C@@H](O)[C@@](C)(O[C@@H]2[C@@H](O)[C@H](O[C@H]3OC(CNCCO)=CC[C@H]3N)[C@@H](N)C[C@H]2NC(=O)[C@H](O)CCN)OC[C@]1(C)O
[1]
  MIC: 2 µg/mL (≈ 3.3 µM)
[2]
  MIC: 1 µg/mL (≈ 1.65 µM)
[3]
  MIC: 4 µg/mL (≈ 6.59 µM)
[4]
  MIC: 2 µg/mL (≈ 3.3 µM)
[5]
  MIC: 2 µg/mL (≈ 3.3 µM)
[6]
  MIC: 4 µg/mL (≈ 6.59 µM)
[7]
  MIC: 2 µg/mL (≈ 3.3 µM)
[8]
  MIC: 4 µg/mL (≈ 6.59 µM)
[9]
  MIC: 2 µg/mL (≈ 3.3 µM)
[10]
  MIC: 4 µg/mL (≈ 6.59 µM)
[11]
  MIC: 0.5 µg/mL (≈ 0.824 µM)
[12]
  MIC: 1 µg/mL (≈ 1.65 µM)
[13]
  MIC: 4 µg/mL (≈ 6.59 µM)
[14]
  MIC: 4 µg/mL (≈ 6.59 µM)
[15]
  MIC: 4 µg/mL (≈ 6.59 µM)
[16]
  MIC: 2 µg/mL (≈ 3.3 µM)
[17]
  MIC: 1 µg/mL (≈ 1.65 µM)
[18]
  MIC: 1 µg/mL (≈ 1.65 µM)
[19]
  MIC: 2 µg/mL (≈ 3.3 µM)
[20]
  MIC: 1 µg/mL (≈ 1.65 µM)
[21]
  MIC: 8 µg/mL (≈ 13.2 µM)
[22]
  MIC: 4 µg/mL (≈ 6.59 µM)
[23]
  MIC: 1 µg/mL (≈ 1.65 µM)
[24]
  MIC: 2 µg/mL (≈ 3.3 µM)
[25]
  MIC: 2 µg/mL (≈ 3.3 µM)
[26]
  MIC: 2 µg/mL (≈ 3.3 µM)
[27]
  MIC: 1 µg/mL (≈ 1.65 µM)
[28]
  MIC: 2 µg/mL (≈ 3.3 µM)
[29]
  MIC: 2 µg/mL (≈ 3.3 µM)
[30]
  MIC: 4 µg/mL (≈ 6.59 µM)
[31]
  MIC: 4 µg/mL (≈ 6.59 µM)
[32]
  MIC: 0.5 µg/mL (≈ 0.824 µM)
[33]
  MIC: 2 µg/mL (≈ 3.3 µM)
[34]
  MIC: 2 µg/mL (≈ 3.3 µM)
[35]
  MIC: 1 µg/mL (≈ 1.65 µM)
[36]
  MIC: 2 µg/mL (≈ 3.3 µM)
[37]
  MIC: 2 µg/mL (≈ 3.3 µM)
[38]
  MIC: 2 µg/mL (≈ 3.3 µM)
[39]
  MIC: 1 µg/mL (≈ 1.65 µM)
[40]
  MIC: 4 µg/mL (≈ 6.59 µM)
[41]
  MIC: 2 µg/mL (≈ 3.3 µM)
[42]
  MIC: 2 µg/mL (≈ 3.3 µM)
[43]
  MIC: 1 µg/mL (≈ 1.65 µM)
[44]
  MIC: 4 µg/mL (≈ 6.59 µM)
[45]
  MIC: 2 µg/mL (≈ 3.3 µM)
[46]
  MIC: 4 µg/mL (≈ 6.59 µM)
[47]
  MIC: 4 µg/mL (≈ 6.59 µM)
[48]
  MIC: 2 µg/mL (≈ 3.3 µM)
[49]
  MIC: 4 µg/mL (≈ 6.59 µM)
[50]
  MIC: 4 µg/mL (≈ 6.59 µM)
[51]
  MIC: 2 µg/mL (≈ 3.3 µM)
